Screening data deposited in PubChem by several laboratories.
An excerpt weighted towards active compounds, which were near 10% of everything screened.
WT yeast gro inh: growth inhibition of WT yeast, mitochondrial fusion screen; mitochondrial fusion phenotypic screen, WT strain; inhibition, % at 10 µM; 190,000 compounds, 2.1% hits; AID 1362; in the data active means inhibition above about 58%; tested in S. cerevisiae
Diaph act CS: counter-screen for diaphorase-based assays: diaphorase activators and chemical reducers; Diaphorase/resazurin coupled assay, resorufin fluorescence, 16 min; hits give high values; 1 = vehicle wells, 0 = NADH-free wells; activation factor at 20 µM; 190,000 compounds, 0.005% hits; AID 1229;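 active means diaphorase activity raised at least twofold by the compound at 20 µM; inactive means activation factor below 2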
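Material: bacterial diaphorase enzyme (C. kluyveri); amount: enzyme 0.07 U/mL final; reagent: NADH substrate 0.114 mM plus resazurin dye 0.1 mM, final; doses: single compound dose of 20 µM, 1% DMSO final; timing: 16 min enzyme reaction, ambient temperature; measured by: fluorescence of resorufin, 544 nm excitation, 590 nm emission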
PMI act satM6P: PMI (human) activation, high substrate | P34949 | activation factor at 20 µM | 190,000 compounds, 0.34% hits | coupled PMI enzyme assay, resazurin fluorescence, 20 min; hits give high values; 1 = untreated enzyme, 0 = substrate-free blank;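 active means activation factor of 2 or more at 20 µM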
Target sequence (P34949 whole entry, looked up): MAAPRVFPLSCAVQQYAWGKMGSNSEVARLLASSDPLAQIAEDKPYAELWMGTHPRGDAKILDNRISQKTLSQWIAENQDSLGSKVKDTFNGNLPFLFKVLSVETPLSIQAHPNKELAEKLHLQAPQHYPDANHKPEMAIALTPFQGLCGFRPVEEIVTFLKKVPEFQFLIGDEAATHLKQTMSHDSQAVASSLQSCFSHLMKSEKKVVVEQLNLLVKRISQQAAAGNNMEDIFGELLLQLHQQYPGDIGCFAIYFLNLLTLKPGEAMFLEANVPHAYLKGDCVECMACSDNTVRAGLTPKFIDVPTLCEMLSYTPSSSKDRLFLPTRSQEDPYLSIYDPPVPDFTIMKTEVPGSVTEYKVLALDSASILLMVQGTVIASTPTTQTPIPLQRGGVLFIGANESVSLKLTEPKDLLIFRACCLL
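Technique: Diaphorase-driven resazurin-to-resorufin fluorescence, excitation 544, emission 590 nm | Assay system: Human PMI in coupled enzyme assay | Times: Enzyme reaction with compound 20 min at room temperature | Medium: HEPES-buffered pH 7.4 with magnesium and detergent | Reagent: Mannose-6-phosphate 1.0 mM (near-saturating) plus 0.22 mM NADP+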
L major viab: inhibitors of Leishmania major promastigote growth. 200,000 compounds, 9% hits. Leishmania major promastigotes, resazurin fluorescence viability. inhibition, % at 10 µM; in the data active means inhibition above about 50%;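 further: promastigotes grown with compound for 44 hours at 28 °C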
PMI activator: phosphomannose isomerase (human) activation; P34949; purified human PMI, coupled resazurin fluorescence, 20 min; hits give high values; 1 = vehicle control, 0 substrate-free wells; activation factor at 20 µM; 190,000 compounds, 0.005% hits;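 active means activation factor of 2 or more at 20 µM, relative to plate controls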
Numbers without * were called inactive; x = no result shown.

SMILES	WT yeast gro inh	Diaph act CS	PMI act satM6P	L major viab	PMI activator
C1CCN(c2nc(N3CCCCC3)nc(N3CCNCC3)n2)CC1	-6	0.9	0.9	68*	0.9
Cc1ccc(Nc2nc3ccccc3[nH]2)nc1	44	1	0.9	101*	1
CN(C)CCCN1C(=O)c2cccc3c([N+](=O)[O-])ccc(c23)C1=O	58	1	0.7	100*	0.9
COC(=O)c1ccc(SCC(=O)N2CCC(C)CC2)c([N+](=O)[O-])c1	-35	0.9	1	64*	0.9
CCOC(=O)c1c(C)oc2c(CN3CCN(C)CC3)c(Br)c(OC)c(O)c12	x	0.9	0.9	100*	0.9
CCOC(=O)Cc1nc2ccccc2n(CC#N)c1=O	-8	1	1	-2	1
Cc1ccc(CSc2nnc(-c3ccncc3)o2)c(C)c1	4	1	1	-2	1
Cc1[nH]c2ccc(F)cc2c1CCN(Cc1ccncc1)C(=S)Nc1ccccc1	-39	0.9	0.9	74*	0.8
Cc1ccc(S(=O)(=O)Nc2cc(C(=O)O)ccc2N2CCCCC2)cc1	-1	0.9	1.3	-5	1.2
O=C(c1cc(-c2ccncc2)nc2ccc(Cl)cc12)N1CCN(Cc2ccc3c(c2)OCO3)CC1	17	0.7	1	81*	1.2
CN(C)S(=O)(=O)c1cccc(NC(=S)NN=C(Cc2ccccc2)Cc2ccccc2)c1	2	0.8	1.1	38	1
Cc1c(Cl)cnc(NC(=O)COC(=O)c2ccc3ncsc3c2)c1Cl	2	0.8	0.8	62*	1
CC(C)(C)C(=O)Nc1cc(S(=O)(=O)Nc2ccc(Cl)cc2)ccc1Cl	45	0.9	1	76*	0.9
C/C(=N\NC(=O)CN(c1ccccc1Br)S(C)(=O)=O)c1cccs1	16	1	1.2	1	1.1
O=C1C=CC(=O)N1N(c1ccccc1)c1ccccc1	-2	0.7	0.9	-5	0.8
O=C(CSc1ccccc1[N+](=O)[O-])NC1CCS(=O)(=O)C1 (stereo not given)	6	1	1.1	-3	1.1
O=S(=O)(c1ccccc1)c1nc(-c2ccccc2)oc1N1CCCCC1	25	1	1.7	8	1.4
CC(NC(=O)COc1ccccc1-c1ccccc1)c1ccccc1 (stereo not given)	71*	0.9	0.9	34	0.8
CCc1nnc(NC(=O)c2ccc(Cl)c(S(=O)(=O)N3CCc4ccccc4C3)c2)s1	-2	1	1	52*	1.1
CCSc1nnc(NS(=O)(=O)c2ccc(OC)cc2)s1	-14	0.9	1.3	-5	1.2
Cc1c(N)cc[n+](CC(=O)c2ccccc2)c1C	-2	0.9	1	-8	1.1
CC(=O)Nc1ccc(OCC(O)CN2CCN(Cc3ccccc3)CC2)cc1 (stereo not given)	2	1	1	-8	1
CCN(C(=O)COC(=O)c1cc(-c2ccccc2)nc2c1c(C)nn2-c1ccccc1)C1CCS(=O)(=O)C1 (stereo not given)	3	0.8	0.9	16	0.9
COc1cccc(C(=O)NCC2CCN(c3ccc(S(=O)(=O)N4CCOCC4)cc3)CC2)c1	-1	0.8	0.9	64*	0.9
O=c1[nH]c(Nc2ccc3c(c2)OCCO3)nnc1Cc1ccc(Cl)cc1	-14	1	1	-9	1
SMILES	WT yeast gro inh	Diaph act CS	PMI act satM6P	L major viab	PMI activator
COc1ccc(-c2noc(-c3ccccc3-c3ccccc3)n2)cc1OC	75*	0.9	0.9	-1	0.9
Cc1ccc(C(=O)N/C(=C\c2ccccc2)C(=O)NCCCn2ccnc2)cc1	-2	1.1	1.1	-2	1
O=C(COC(=O)C1CC(O)CN1S(=O)(=O)c1ccc(Cl)cc1)c1cccc(Cl)c1 (stereo not given)	-12	0.8	0.9	-10	0.9
CCN(CC)CCN(C)Cc1ccc(Br)cc1	2	1	1.1	89*	1.1
CCOc1ccc(OCCCCNCCN)cc1	-8	0.9	1	86*	1
Cc1cc(Br)ccc1NCc1ccccn1	18	0.9	1	-2	0.9
O=C(CSc1cccc[n+]1[O-])c1ccccc1Br	18	1	0.9	99*	1
CCN(CC)S(=O)(=O)c1ccc(N/N=C/c2ccc(O)cc2O)nc1	-9	0.6	1	98*	0.9
Cc1cc2cc(C)c3nnc(SCC(=O)Nc4ccc(S(=O)(=O)N5CCCCC5)cc4)n3c2cc1C	17	0.9	1	56*	0.9
O=C1NC(=S)N(c2cccc(Cl)c2)C12CCCCC2	13	0.9	1	52*	1
S=C(NCCc1ccccc1)N1CCc2ccccc2C1	71*	1.1	1	78*	1
C[n+]1ccc(/C=C/c2ccc(Br)cc2)cc1	15	1	1.3	86*	1.1
Cc1cccc(C)c1Nc1nnc(SCC(=O)c2ccc3c(c2)NC(=O)CO3)s1	7	0.9	1.1	9	1
O=C(Nc1nc2ccccc2n1Cc1ccc(Cl)cc1)c1ccco1	-6	0.9	1	14	1
O=C(Cn1nc([N+](=O)[O-])nc1Br)NC(c1ccccc1)c1ccccc1	4	1	0.9	79*	1
COc1cc(C(=O)Nc2ccc(C#N)cc2)c([N+](=O)[O-])cc1OC	-1	0.9	0.7	45	1
COC(=O)c1ccccc1NC(=O)N1c2ccccc2Sc2ccccc21	39	0.9	0.9	90*	0.8
Cc1ccc(S(=O)(=O)NCCSc2nnnn2-c2cc(C)ccc2C)cc1	8	0.8	0.8	100*	0.8
CCOC(=O)c1cnc2ccc(OCC)cc2c1N(C)Cc1ccccc1	48	1	0.7	98*	0.7
COc1ccc(/C=C2\SC(=O)N(CCC(=O)Nc3ccccc3)C2=O)cc1OC	-5	0.9	1	53*	1
Cc1ccc(C)c(CN2C(=O)COc3ccc(C(=O)c4ccccc4C(=O)O)cc32)c1	46	0.7	0.9	100*	0.9
COc1ccc(Cc2nc(C(=O)Nc3ccc(Cl)cc3)cs2)cc1	54	0.8	0.9	-7	0.9
Cc1ccc(-c2ccc(C)c(N)c2C)c(C)c1N	7	0.9	0.8	-1	1
COc1ccc(C=O)cc1COc1ccccc1F	-4	0.8	0.9	61*	0.9
CC1CN(S(=O)(=O)c2ccc(C(=O)Nc3nnc(-c4ccccn4)o3)cc2)CC(C)O1 (stereo not given)	2	0.9	1.1	0	1.2
Cc1cccc(NC(=O)c2sc(Cl)nc2-c2ccccc2)c1	8	1.1	1.1	12	1
